Hits are enriched below; roughly 2.8% of the tested compounds scored in any of these assays.
NPY1 pot ag – NPY-Y1 receptor potentiators or agonists, primary screen, cell-based; Neuropeptide Y receptor type 1 (Homo sapiens), P25929; 220,000 tested, 0.37% active; NPY-Y1 expressing cells, potentiator/agonist activation; activation, % at 3.6 µM; in the data active means activation above about 33%, passing the limit was not always enough;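 further: cells stimulated with NPY at EC10 then isoproterenol at EC100; 0% = low agonist plus stimulus and 100% = saturating agonist plus stimulus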
Measles CPE – compounds protecting cells from measles virus cytopathic effect, primary screen, measles RdRp inhibitor project, single point, MLSMR library, absorbance | Measles virus-infected cells, CPE protection | protection (pct of control), % at 4 µM | 140,000 tested, 1.5% active; in the data active means protection mostly above about 24%, no sharp cut-off; inactive means mostly below about 26%
Rad51 HR inh – human RAD51 strand exchange inhibitors, primary screen, biochemical, fluorescence | DNA repair protein RAD51 homolog 1 (Homo sapiens), Q06609 | hRad51 DNA strand exchange, fluorescence dequenching | inhibition, % at 10 µM | 200,000 tested, 0.085% active | AID 1385, 2008;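 active means inhibition above 40% at the single screening dose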;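 further: 0% = DMSO control wells and 100% = blanks with heterologous ssDNA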
Target sequence (Q06609 whole entry, looked up): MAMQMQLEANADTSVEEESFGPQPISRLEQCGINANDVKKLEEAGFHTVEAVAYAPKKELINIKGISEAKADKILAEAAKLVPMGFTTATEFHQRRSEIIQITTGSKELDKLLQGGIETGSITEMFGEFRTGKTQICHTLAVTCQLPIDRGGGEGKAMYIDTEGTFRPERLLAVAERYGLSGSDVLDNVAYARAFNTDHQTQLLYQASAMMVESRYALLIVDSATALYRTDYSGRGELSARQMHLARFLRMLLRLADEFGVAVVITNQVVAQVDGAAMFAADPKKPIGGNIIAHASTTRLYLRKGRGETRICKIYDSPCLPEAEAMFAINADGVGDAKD
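Test system – preformed human Rad51 ssDNA filaments · Reagent – Donor/quencher-labelled 47-bp dsDNA substrate · Incubation – 37 °C 15-min filament assembly, 30-min compound preincubation, 15-min exchange · Signal – FRET fluorescence dequenching, excitation 485 nm, emission 520 nm · Read-out – percent inhibition from fluorescence, normalised to plate control and blank means · Benchmarks – plate control and blank wells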
NPY2 pot ag – NPY-Y2 potentiators or agonists, primary screen, cell-based | 220,000 tested, 0.45% active | activation, % at 3.6 µM | cells expressing NPY-Y2, potentiator/agonist read-out; in the data active means activation above about 27%;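 further: cells stimulated with NPY near EC25 plus isoproterenol at EC100; 0% = vehicle plus submaximal agonist and 100% = vehicle plus saturating agonist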
NPY-Y2 antag – NPY-Y2 receptor antagonists, primary screen, cell-based | Neuropeptide Y receptor type 2 (Homo sapiens), P49146 | NPY-Y2 expressing cells, antagonist mode | inhibition, % at 2.7 µM | 140,000 tested, 0.99% active; in the data active means inhibition above about 17%;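 further: 0% = vehicle with agonist challenge and 100% = reference antagonist with challenge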
NPY-Y1 antag – NPY-Y1 receptor antagonists, primary screen, cell-based; HEK293-CNG Y1 cells, membrane potential fluorescence; NPY at EC95, then isoproterenol; inhibition, % at 3.6 µM; 200,000 tested, 1% active; Neuropeptide Y receptor type 1 (Homo sapiens), P25929;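 active means inhibition above the campaign mean inhibition of all tested compounds plus 3 SD, cut at about 20% in these data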;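 further: 0% = DMSO wells given NPY plus isoproterenol and 100% = isoproterenol alone without NPY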
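Material: HEK293 Y1/CNG channel cell line | Also added: NPY (25 nM), isoproterenol (1 µM), Ro 20-1724 (25 µM) | Compound: One concentration, 3.6 µM, in 0.4% DMSO | Schedule: 3 h dye uptake, 1 h room-temperature compound, 45 min post-isoproterenol | Signal: Membrane-potential fluorescent dye readout | Read-out: % inhibition of NPY effect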
NPY-Y2 pot conf – NPY-Y2 potentiators or agonists, confirmation, cell-based; activation, % at 3.6 µM; shares compounds with NPY2 pot ag; AID 1539, 2009; cell-based NPY-Y2 potentiator/agonist assay; 450 tested, 20% active; in the data active means activation above about 33%
NPY-Y1 potentiator – NPY-Y1 potentiators or agonists, counter-screen for NPY-Y2 potentiator project, cell-based, fluorescence. Y1 HEK293-CNG cells, membrane potential fluorescence. 450 tested, 20% active. shares compounds with NPY2 pot ag. activation, % at 3.6 µM; in the data active means activation above about 45%;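 further: cells stimulated with submaximal NPY then isoproterenol with phosphodiesterase inhibitor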
NPY-Y1 ag 2 – NPY-Y1 direct agonists, selectivity assay for NPY-Y2 potentiator project, cell-based, fluorescence. shares compounds with NPY2 pot ag. 450 tested, 37% active. HEK293 Y1-CNGC, membrane potential fluorescence, agonism. activation, % at 3.6 µM. AID 1702, 2009;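 active means activation above the mean of DMSO-only control wells plus 3 SD, cut at about 18% in these data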;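 further: cells stimulated with 1 µM isoproterenol plus the PDE inhibitor Ro 20-1724; 0% = isoproterenol with DMSO and no NPY and 100% = 40 nM NPY; Y1 agonists lower the membrane potential dye signal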
CNGC inhibitor – CNGC cAMP sensor activity inhibitors, counter-screen for NPY-Y2 potentiator project, cell-based, HEK293-CNG parental, membrane potential fluorescence. inhibition, % at 3.6 µM. isoproterenol cAMP. shares compounds with NPY2 pot ag. 450 tested, 32% active;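 active means inhibition above the control-well mean plus 3 SD of those wells, cut at about 22% in these data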;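 further: 0% = DMSO with isoproterenol and 100% = DMSO without isoproterenol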
Y2 agonist ctr – NPY-Y2 direct agonists, counter-screen for NPY-Y2 potentiator project, cell-based, fluorescence; shares compounds with NPY2 pot ag; HEK293 Y2/CNGC cells, membrane potential fluorescence, agonist mode; activation, % at 3.6 µM; 450 tested, 56% active;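 active means activation above the mean of solvent-only control wells plus 3 SD, cut at about 10% in these data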;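 further: cells stimulated by isoproterenol with no NPY added so direct agonism is tested; 0% = DMSO with isoproterenol alone and 100% = NPY at EC100 plus isoproterenol; agonism lowers probe fluorescence through less cAMP and CNG channel opening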
Starred values were filed as active, the others as inactive; / = no result given.

SMILES | NPY1 pot ag | Measles CPE | Rad51 HR inh | NPY2 pot ag | NPY-Y2 antag | NPY-Y1 antag | NPY-Y2 pot conf | NPY-Y1 potentiator | NPY-Y1 ag 2 | CNGC inhibitor | Y2 agonist ctr
O=[N+]([O-])c1ccccc1-c1cc(-c2cc(Cl)ccc2O)n[nH]1 | 36 | 33 | / | 31* | -8 | -9 | 50* | 59* | 52* | 54* | 60*
O=C(COc1ccc(Cl)cc1)Nc1ncc([N+](=O)[O-])s1 | -1 | / | -6 | 40* | / | 4 | 4 | -6 | -11 | -4 | 10*
O=C(CSCc1ccccc1)Nc1ccc2c(c1)OCO2 | -1 | 5 | 3 | 3 | 3 | 3 | / | / | / | / | /
CCn1cc(CNC(=O)c2cc(COc3ccc(F)cc3F)on2)cn1 | 7 | / | 7 | 11 | / | -2 | / | / | / | / | /
COC(=O)c1cc(OC)c(OC)cc1NC(=O)c1cc(C(C)(C)C)oc1C | -8 | / | -8 | 1 | / | / | / | / | / | / | /
Cc1csc2c(N3CCN(C(=O)Nc4ccc(OC(F)(F)F)cc4)CC3)ncnc12 | -8 | / | 10 | -13 | / | / | / | / | / | / | /
COC(=O)CNC(c1ccccc1)c1cc(Br)ccc1NC(=O)OCc1ccccc1 (centres undefined) | -12 | 23 | 8 | -24 | 10 | 14 | / | / | / | / | /
CC1CCCN(C(=O)c2ccc3c(c2NCCO)C(=O)c2ccccc2C3=O)C1 (centres undefined) | 29 | 35 | -2 | 31* | -9 | -8 | 46* | 62* | 38* | 31* | 42*
O=C(CS(=O)(=O)c1ccccc1)N1CCc2ccccc21 | 28 | / | 2 | 34* | / | 1 | -5 | -4 | -4 | 1 | 3
O=C(CNCCC1=CCCCC1)Nc1ccc(N2CCCCCC2)cc1 | 38 | 13 | 2 | 45* | 1 | -3 | 39* | 45* | 37* | 38* | 46*
COc1ccc(N(C)S(=O)(=O)c2cccc(C(=O)NCc3ccc4c(c3)OCO4)c2)cc1 | -11 | / | 7 | 8 | / | 2 | / | / | / | / | /
CCOC(=O)c1[nH]c(=O)[nH]c1CN(Cc1ccco1)Cc1[nH]c(=O)[nH]c1C(=O)OCC | 6 | / | / | -15 | / | -4 | / | / | / | / | /
Cc1c(CN(C)C)c2c(n1Cc1ccccc1)C(=O)c1ccc(Br)cc1-2 | 26 | 14 | 18 | 28* | -1 | -3 | 25 | 28 | 35* | 24* | 29*
Clc1ccc(OCc2nnc(SCc3nc4ccccc4[nH]3)n2Cc2ccco2)cc1 | 41 | 11 | -2 | 40* | 1 | -8 | 6 | -1 | -5 | 10 | 14*
COc1cccc(C(=O)Nc2ccccc2F)c1 | 16 | / | 1 | 30* | / | 4 | -3 | -5 | 5 | 3 | -4
N#C/C(=N\Nc1ccc(Cl)c(Cl)c1)C(=O)C1CC1 | 13 | / | 13 | 63* | / | / | 3 | -38 | -7 | -9 | 5
